“Also recorded” adds a separate entry of the source.
Tests used:
[1] = test system: m6 TCR; type: binding, mouse; settings: calculated from the flow cytometry kd, room temperature
Summary of the method: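 T2-Ld cells (human lymphoblastoid line expressing Ld, ~3 × 10^6/ml) were loaded with peptide (~1–10 μM final) for 2 h at 37°C. They were stained for 30 min with full-length m6 TCR Drosophila supernatant, washed, and held at room temperature in PBS/1% BSA with F23.2 IgG (~300 μg/ml) as competitor. At timed points, ice-cold washes were done and residual TCR was detected by F23.1-biotin/SAv:PE flow cytometry. n = 2–3.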

[2] = test system: m6 TCR; assay: SPR of TCR binding to immobilized null MCMV/L^d/Ig; design: species or system mouse; settings: PBS, 25°C
Summary of the method: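 MCMV-loaded Ld/IgG1 fusion (peptide at 100-fold molar excess, pH 6.5, 37°C 1.5 h; refolded pH 7.4, 4°C 24 h; G-200 repurified) was captured on a CM5 chip coated with rabbit anti-mouse IgG. Drosophila-expressed His6 soluble m6 TCR, Ni-NTA and gel-filtration purified, was injected at several concentrations at 30 μl/min. Responses were blank-surface subtracted; regeneration used 10 mM glycine, pH 1.5.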

In the case of “QL9-M5: QL9 variant containing a position five (Phe) substitution (QLSPMPFDL)”, the “t1/2 of m6 TCR on cell-bound peptide/L^d” value [1] is reported as 140 s.

With “QL9-Y5: QL9 variant with a Tyr substitution for the Phe at position 5 (QLSPYPFDL)” the “t1/2 of m6 TCR on cell-bound peptide/L^d” value [1] was 1,180 s.

In the case of YPHFMPTNL [MCMV], the “TCR binding to peptide/L^d/Ig immobilized on the chip” value [2] is reported as “not observed; also recorded: undetectable”.

Reference: publication PMC2193521 (The Journal of Experimental Medicine, 2001)
